One data set deals with Schistosoma mansoni. Put plainly: Antiparasitic activity against Schistosoma mansoni infected in mouse assessed as survival up to 49 days at 1280 mg/kg, sc administered through peanut oil on day 2 post infection. More on the design: dose 1280 mg/kg. It counts as functional, organism-based.
Data set [1] has as its system Plasmodium berghei. Put plainly: Antimalarial activity against blood stage of Plasmodium berghei infected in mouse assessed as increase in mean survival time at 320 mg/kg, sc. It counts as functional. The conditions noted are these: route subcutaneous.
For data set [2], the system named is Plasmodium berghei. The data set is described as follows: Antimalarial activity against blood stage of Plasmodium berghei infected in mouse assessed as increase in mean survival time at 160 mg/kg, sc. Format: functional. The conditions noted are these: route subcutaneous.
The subject of data set [3] is Leishmania donovani. Put plainly: Potency index, ratio of glucantime to compound for antileishmanial activity against Leishmania donovani infected in hamster assessed as 90% suppression of parasitemia at 3.25 mg/kg/day, im bid administered 4 days measured for 8 days. It counts as functional. Particulars: route intramuscular.
The next data set concerns Plasmodium cynomolgi. Put plainly: Antimalarial activity against sporozoite stage of Plasmodium cynomolgi infected in rhesus monkey assessed as radical curative activity measured for 90 days. Format: functional, organism-based.
For data set [4], the system named is Plasmodium berghei. The data set is described as follows: Antimalarial activity against blood stage of Plasmodium berghei infected in mouse assessed as increase in mean survival time at 640 mg/kg, sc. It counts as functional. Particulars: route subcutaneous.
Data set [5] relates to Mus musculus. The data set is described as follows: Toxicity in mouse infected with blood stage of Plasmodium berghei assessed as mortality at 80 to 640 mg/kg, sc measured for 5 days. Details: dose 80-640 mg/kg, route subcutaneous. Format: organism-based. The conditions noted are these: in vivo, 120 h. In outline:
(§1)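 P. berghei-infected mice, five per group, after subcutaneous dosing. Deaths occurring 2 to 5 days after drug administration are scored as drug toxicity rather than infection.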

Data set [6] concerns Plasmodium berghei. The data set is described as follows: Antimalarial activity against blood stage of Plasmodium berghei infected in mouse assessed as increase in mean survival time at 80 mg/kg, sc. Format: functional. Particulars: route subcutaneous.
Data set [7] deals with Mus musculus. Put plainly: Toxicity in mouse infected with blood stage of Plasmodium berghei assessed as mortality at 640 mg/kg, sc measured on day 2. It counts as organism-based. Details: dose 640 mg/kg, route subcutaneous. The conditions noted are these: in vivo. The procedure, abridged:
as §1

Data set [8] deals with Mus musculus. Put plainly: Toxicity in mouse infected with blood stage of Plasmodium berghei assessed as mortality at 320 mg/kg, sc measured on day 2. Particulars: in vivo. More on the design: dose 320 mg/kg, route subcutaneous. It counts as organism-based. The procedure, abridged:
as §1

In data set [9] the test system is Mus musculus. The data set is described as follows: Toxicity in mouse infected with blood stage of Plasmodium berghei assessed as mortality at 160 mg/kg, sc measured on day 2. Format: organism-based. Details: route subcutaneous, dose 160 mg/kg. The conditions noted are these: in vivo. The procedure, abridged: as §1
In data set [10] the test system is Leishmania donovani. The data set is described as follows: Potency index, ratio of glucantime to compound for antileishmanial activity against Leishmania donovani infected in hamster assessed as 90% suppression of parasitemia at 13 to 208 mg/kg/day, im bid administered 4 days measured for 8 days. Format: functional. The conditions noted are these: route intramuscular. In outline:
(§2)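 Hamsters infected with Leishmania donovani were assessed in an 8-day test. Seven animals per drug level received 208, 52 or 13 mg/kg/day. Percent suppression of parasites was calculated against infected, untreated controls (seven to ten animals). Glucantime index G = SD90 of Glucantime / SD90 of the new drug, where SD90 is the dose giving 90% parasite suppression.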

In data set [11] the test system is Mus musculus. The data set is described as follows: Toxicity in mouse infected with blood stage of Plasmodium berghei assessed as mortality at 640 mg/kg, sc measured on day 5. It counts as organism-based. More on the design: dose 640 mg/kg, route subcutaneous. The conditions noted are these: in vivo. In outline: as §1
For data set [12], the system named is Mus musculus. Put plainly: Toxicity in mouse infected with blood stage of Plasmodium berghei assessed as mortality at 320 mg/kg, sc measured on day 5. It counts as organism-based. More on the design: dose 320 mg/kg, route subcutaneous. Particulars: in vivo. In outline: as §1
Data set [13] has as its system Leishmania donovani. Put plainly: Potency index, ratio of glucantime to compound for antileishmanial activity against Leishmania donovani infected in hamster assessed as 90% suppression of parasitemia at 13 mg/kg/day, im bid administered 4 days measured for 8 days. Format: functional. The conditions noted are these: route intramuscular. The procedure, abridged: as §2

The test system of data set [14] is Mus musculus. Put plainly: Toxicity in mouse infected with blood stage of Plasmodium berghei assessed as mortality at 160 mg/kg, sc measured on day 1. Particulars: in vivo. More on the design: dose 160 mg/kg, route subcutaneous. It counts as organism-based.
The test system of data set [15] is Leishmania donovani. Put plainly: Potency index, ratio of glucantime to compound for antileishmanial activity against Leishmania donovani infected in hamster assessed as 90% suppression of parasitemia at 208 mg/kg/day, im bid administered 4 days measured for 8 days. The conditions noted are these: route intramuscular. It counts as functional. In outline: as §2

The test system of data set [16] is Mus musculus. The data set is described as follows: Toxicity in mouse infected with blood stage of Plasmodium berghei assessed as mortality at 640 mg/kg, sc measured on day 3. Format: organism-based. More on the design: dose 640 mg/kg, route subcutaneous. The conditions noted are these: in vivo. In outline:
as §1

For data set [17], the system named is Trypanosoma brucei rhodesiense. The data set is described as follows: Antitrypanosomal activity against blood stage of Trypanosoma rhodesiense infected in mouse. It counts as functional, organism-based.
Data set [18] deals with Leishmania donovani. Put plainly: Antileishmanial activity against Leishmania donovani infected in hamster assessed as inhibition of parasitemia at 52 mg/kg/day, im bid administered for 4 days relative to control. Format: functional. The conditions noted are these: 96 h, route intramuscular. In outline:
as §2

The structures appear in SMILES notation. Active and inactive are the calls of the source. The calls are words filed in the database; no cut-off is given here.

Consider `CCc1ccc2cc(OC)cc(NC(C)CCCN)c2n1.O=C(O)/C=C\C(=O)O` (stereo unspecified), for which the outcome with Schistosoma mansoni and in the data set with Plasmodium cynomolgi was inactive. Also, the Survival is 9.9 days in the data set on Plasmodium berghei [1], 8.3 days in the data set on Plasmodium berghei [2], 13.9 days with Plasmodium berghei [4] and 6.7 days in the data set with Plasmodium berghei [6]. In the data set with Leishmania donovani [3], the Ratio came out at 10. Besides, the Activity entry in the data set with Mus musculus [5] is given as “Non-toxic”.

`C=Cc1ccc2cc(OC)cc(NC(C)CCCN)c2n1.O=C(O)/C=C/C(=O)O` (stereo unspecified): the Survival was 5.3 days in the data set on Plasmodium berghei [1], 3.3 days with Plasmodium berghei [2], 7.9 days in the data set on Plasmodium berghei [4] and 2.9 days in the data set with Plasmodium berghei [6]. Also, the Activity result in the data set on Mus musculus [7], with Mus musculus [8] and with Mus musculus [9] was “Toxic” in each case.

For `COc1cc(NC(C)CCCN)c2nc(N)ccc2c1.O=C(O)/C=C\C(=O)O` (stereo unspecified), the outcome with Schistosoma mansoni was inactive. Moreover, in the data set with Leishmania donovani [10], the Ratio is 0.

On to `COc1cc(NC(C)CCCN)c2nc(OC)ccc2c1.O=C(O)/C=C\C(=O)O` (stereo unspecified), for which the values for the Survival in the data set with Plasmodium berghei [2] and in the data set with Plasmodium berghei [6] were 7.9 days and 6.1 days, respectively. The Activity entry in the data set on Mus musculus [11], with Mus musculus [12] and with Mus musculus [14] was “Toxic” throughout. In the data set on Plasmodium cynomolgi, the result was inactive. For the same molecule, in the data set with Leishmania donovani [13], the Ratio is 2.4.

For `COc1cc(NC(C)CCCN)c2nc(Cl)ccc2c1.O=C(O)/C=C\C(=O)O` (stereo unspecified), the Survival in the data set with Plasmodium berghei [1] was 4 days; in the data set on Plasmodium berghei [2], 3 days; in the data set on Plasmodium berghei [4], 5.5 days; in the data set with Plasmodium berghei [6] it was 1.2 days. The result (in the data set on Plasmodium cynomolgi; in [17]) was inactive. In addition, the Activity entry in the data set with Mus musculus [8], with Mus musculus [16] and with Mus musculus [9] was “Toxic” each time. Besides, the Ratio with Leishmania donovani [15] is listed as 0.3.

A word on the inhibition in vivo: it is the relative decrease from the control value, in per cent. `COc1cc(NC(C)CCCN)c2nc(N(C)C)ccc2c1.O=C(O)/C=C/C(=O)O` (stereo unspecified): in the data set with Leishmania donovani [18], the inhibition in vivo at 52 mg/kg/day is 99%. Besides, the Survival in the data set with Plasmodium berghei [2] came out at 5.2 days; with Plasmodium berghei [6] it was 4.9 days. The Activity result with Mus musculus [11], with Mus musculus [12] and in the data set on Mus musculus [14] was “Toxic” in each case.

`COc1cc(NC(C)CCCN)c2ncccc2c1` (stereo unspecified) [PRIMAQUINE]: the Survival with Plasmodium berghei [2] was 10.8 days; in the data set with Plasmodium berghei [6], 9.4 days. Further, the Activity entry with Mus musculus [11], in the data set on Mus musculus [12] and in the data set with Mus musculus [9] was “Toxic” in each case. Besides, in the data set on Leishmania donovani [10], the Ratio worked out at 0.96.

These data come from ChEMBL document CHEMBL3244124, “Synthesis of 2-substituted primaquine analogues as potential antimalarials” (J Med Chem, 1978).
